Assay [1] concerns the target Sodium-dependent serotonin transporter (Homo sapiens) (UniProt P31645). Nature of the assay: % Decrease of 5-HT carrier-receptor -bound radioactivity using paroxetine as a radioligand. Also noted: concentration or dose not given beside the values. In short, it runs like this: (§1)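 Preliminary screen of receptors isolated from rat or pig tissues, run with minor changes to standard procedures. Each compound was tested at a single fixed concentration for each receptor. The read-out was the percent decrease in binding of the named radioligand.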

For assay [2], the target named is Serotonin 2 (5-HT2) receptor (Rattus norvegicus) (UniProt P30994+P08909+P14842). The assay is described as follows: Percent decrease in 5-hydroxytryptamine 2 receptor binding using ketanserin. The format is protein assay. Also noted: scale not given: the % may be the effect or the level left. In short, it runs like this: as §1
Sequence of Serotonin 2 (5-HT2) receptor (Rattus norvegicus) (P08909 whole entry, looked up): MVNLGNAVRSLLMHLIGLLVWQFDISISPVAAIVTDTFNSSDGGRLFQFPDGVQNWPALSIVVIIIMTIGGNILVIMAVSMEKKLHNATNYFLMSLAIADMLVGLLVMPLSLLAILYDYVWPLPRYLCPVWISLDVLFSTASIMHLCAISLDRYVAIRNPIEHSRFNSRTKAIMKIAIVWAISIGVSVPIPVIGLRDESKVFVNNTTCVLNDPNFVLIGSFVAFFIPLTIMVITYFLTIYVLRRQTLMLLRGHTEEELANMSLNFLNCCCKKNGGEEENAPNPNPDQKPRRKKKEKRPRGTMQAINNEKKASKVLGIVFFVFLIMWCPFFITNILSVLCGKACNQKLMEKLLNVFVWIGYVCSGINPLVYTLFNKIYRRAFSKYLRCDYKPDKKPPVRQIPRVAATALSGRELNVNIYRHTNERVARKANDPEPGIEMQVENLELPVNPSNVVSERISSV
Sequence of Serotonin 2 (5-HT2) receptor (Rattus norvegicus) (P14842 whole entry, looked up): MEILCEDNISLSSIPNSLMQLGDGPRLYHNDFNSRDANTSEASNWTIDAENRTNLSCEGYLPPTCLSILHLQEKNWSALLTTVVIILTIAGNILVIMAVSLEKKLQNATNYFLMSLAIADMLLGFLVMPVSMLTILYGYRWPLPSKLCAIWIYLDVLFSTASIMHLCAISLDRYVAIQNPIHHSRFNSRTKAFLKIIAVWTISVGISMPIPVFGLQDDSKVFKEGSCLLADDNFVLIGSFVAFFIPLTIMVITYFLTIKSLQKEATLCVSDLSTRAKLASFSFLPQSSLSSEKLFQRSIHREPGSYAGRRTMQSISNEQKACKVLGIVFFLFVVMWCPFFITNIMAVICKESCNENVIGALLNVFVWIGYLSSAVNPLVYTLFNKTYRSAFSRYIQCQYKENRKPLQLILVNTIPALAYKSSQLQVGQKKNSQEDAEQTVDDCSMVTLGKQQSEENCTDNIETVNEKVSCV
Sequence of Serotonin 2 (5-HT2) receptor (Rattus norvegicus) (P30994 whole entry, looked up): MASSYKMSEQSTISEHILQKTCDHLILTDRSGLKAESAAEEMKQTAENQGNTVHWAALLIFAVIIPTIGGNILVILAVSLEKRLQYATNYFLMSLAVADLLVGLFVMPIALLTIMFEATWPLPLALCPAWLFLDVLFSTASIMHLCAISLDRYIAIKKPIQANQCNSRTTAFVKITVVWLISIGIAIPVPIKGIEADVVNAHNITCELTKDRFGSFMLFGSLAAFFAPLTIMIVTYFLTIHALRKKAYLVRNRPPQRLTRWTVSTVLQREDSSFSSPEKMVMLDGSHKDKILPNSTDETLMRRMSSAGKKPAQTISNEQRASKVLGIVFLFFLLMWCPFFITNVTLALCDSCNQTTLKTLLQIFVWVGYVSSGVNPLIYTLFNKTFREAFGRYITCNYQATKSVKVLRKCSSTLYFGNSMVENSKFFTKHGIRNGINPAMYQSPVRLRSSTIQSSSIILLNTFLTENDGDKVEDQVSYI
Assay [3] deals with T1, Adrenergic receptor alpha-1 (Homo sapiens, UniProt P35348+P25100+P35368).
T1 sequence (P35348 whole entry): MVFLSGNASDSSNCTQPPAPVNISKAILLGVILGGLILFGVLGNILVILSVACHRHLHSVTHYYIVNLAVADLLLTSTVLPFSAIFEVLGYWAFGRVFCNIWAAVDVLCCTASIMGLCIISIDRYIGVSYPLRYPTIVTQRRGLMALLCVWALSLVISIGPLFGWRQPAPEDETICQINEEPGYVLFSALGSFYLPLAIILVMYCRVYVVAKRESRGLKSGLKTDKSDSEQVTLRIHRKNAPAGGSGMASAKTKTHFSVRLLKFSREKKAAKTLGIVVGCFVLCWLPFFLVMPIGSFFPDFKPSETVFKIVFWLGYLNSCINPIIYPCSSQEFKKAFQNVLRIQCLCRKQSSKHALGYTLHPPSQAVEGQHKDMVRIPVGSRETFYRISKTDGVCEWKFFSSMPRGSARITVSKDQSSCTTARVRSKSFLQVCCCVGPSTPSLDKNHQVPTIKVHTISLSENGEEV
T1 sequence (P25100 whole entry): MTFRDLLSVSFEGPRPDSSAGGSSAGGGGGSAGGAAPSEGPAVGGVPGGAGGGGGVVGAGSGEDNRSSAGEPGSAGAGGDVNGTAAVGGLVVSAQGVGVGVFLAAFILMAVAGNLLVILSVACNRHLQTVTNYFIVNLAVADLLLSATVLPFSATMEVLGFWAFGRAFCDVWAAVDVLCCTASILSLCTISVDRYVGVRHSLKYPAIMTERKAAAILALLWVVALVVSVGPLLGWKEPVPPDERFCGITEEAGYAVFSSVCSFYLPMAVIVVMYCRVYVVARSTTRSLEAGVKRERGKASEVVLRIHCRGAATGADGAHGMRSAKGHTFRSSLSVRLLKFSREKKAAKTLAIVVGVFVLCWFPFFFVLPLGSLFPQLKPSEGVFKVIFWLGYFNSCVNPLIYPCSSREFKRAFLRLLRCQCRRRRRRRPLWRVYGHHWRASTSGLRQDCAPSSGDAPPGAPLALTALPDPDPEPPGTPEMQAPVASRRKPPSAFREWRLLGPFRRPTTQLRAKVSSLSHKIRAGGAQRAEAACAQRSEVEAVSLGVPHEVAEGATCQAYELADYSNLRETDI
T1 sequence (P35368 whole entry): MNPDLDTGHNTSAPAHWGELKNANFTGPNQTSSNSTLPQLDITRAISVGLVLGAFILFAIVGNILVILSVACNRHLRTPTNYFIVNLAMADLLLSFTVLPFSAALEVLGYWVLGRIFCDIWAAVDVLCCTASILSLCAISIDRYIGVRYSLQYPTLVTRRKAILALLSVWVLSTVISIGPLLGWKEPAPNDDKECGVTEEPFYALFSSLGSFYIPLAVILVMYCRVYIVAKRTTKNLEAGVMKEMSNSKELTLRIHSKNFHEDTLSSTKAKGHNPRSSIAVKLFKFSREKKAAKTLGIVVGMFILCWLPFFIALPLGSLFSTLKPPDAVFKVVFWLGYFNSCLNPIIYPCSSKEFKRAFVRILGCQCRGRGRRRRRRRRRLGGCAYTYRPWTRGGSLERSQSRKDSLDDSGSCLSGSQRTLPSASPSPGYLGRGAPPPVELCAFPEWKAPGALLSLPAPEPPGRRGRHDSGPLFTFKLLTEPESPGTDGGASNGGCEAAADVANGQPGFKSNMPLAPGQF
Nature of the assay: Binding affinity against Alpha-1 adrenergic receptor. The format is protein assay.

Assay [4] addresses GABA-A receptor; anion channel (Homo sapiens) (UniProt P14867+P47870+P18507+P28472+P48169+Q99928+Q9UN88+P34903+O00591+O14764+Q8N1C3+P18505+P78334+P47869+P31644+Q16445). Nature of the assay: Displacement of muscimol from GABA-A receptor. The format is protein-complex assay. The essentials:
as §1

Assay [5] is described as follows: Percent decrease in Bradykinin receptor binding. Also noted: concentration or dose not given beside the values. The essentials:
as §1

The nature of assay [6]: Percent decrease of Endothelin receptor binding using [125I]sarafotoxin. On the set-up: concentration or dose not given beside the values.
The target of assay [7] is T2, Muscarinic acetylcholine receptor M1 (Homo sapiens) (UniProt P11229).
T2 sequence (whole entry): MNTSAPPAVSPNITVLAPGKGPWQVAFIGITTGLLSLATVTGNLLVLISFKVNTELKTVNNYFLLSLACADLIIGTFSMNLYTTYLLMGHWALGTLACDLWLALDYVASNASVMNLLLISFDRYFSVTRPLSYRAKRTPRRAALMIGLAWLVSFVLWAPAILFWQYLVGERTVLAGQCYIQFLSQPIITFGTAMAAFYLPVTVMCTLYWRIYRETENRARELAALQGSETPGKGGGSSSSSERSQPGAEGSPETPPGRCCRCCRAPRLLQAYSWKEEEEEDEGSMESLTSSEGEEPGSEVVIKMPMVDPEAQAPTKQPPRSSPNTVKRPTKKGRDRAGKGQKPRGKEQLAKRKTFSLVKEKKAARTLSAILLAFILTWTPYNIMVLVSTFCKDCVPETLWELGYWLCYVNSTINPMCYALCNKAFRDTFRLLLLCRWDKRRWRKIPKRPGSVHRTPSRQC
Nature of the assay: Percent decrease of Muscarinic acetylcholine receptor M1 binding using pirenzepine. Also noted: scale not given: the % may be the effect or the level left. In short, it runs like this:
as §1

Assay [8] has as its target Glutamate [NMDA] receptor (Homo sapiens) (UniProt Q05586+Q12879+Q13224+O15399+O60391+Q14957+Q8TCU5). Nature of the assay: Percent decrease of N-methyl-D-aspartate glutamate receptor binding using MK-801. Also noted: concentration or dose not given beside the values. The class given is protein-complex assay. In short, it runs like this:
as §1

Assay [9] is described as follows: % Decrease of Phorbol Diester Receptor -bound radioactivity using PDBU as a radioligand. Also noted: scale not given: the % may be the effect or the level left. In short, it runs like this: as §1
Assay [10] concerns the target Glutamate receptor ionotropic AMPA (Homo sapiens) (UniProt P48058+P42263+P42262+P42261). Nature of the assay: Percent decrease of Quisqualate receptor binding using AMPA. The format is protein-complex assay. Also noted: scale not given: the % may be the effect or the level left. The essentials: as §1
The nature of assay [11]: % Decrease of adenosine carrier-receptor -bound radioactivity using NBTI as a radioligand. Also noted: concentration or dose not given beside the values. The essentials:
as §1

One may read the Ki as the equilibrium dissociation constant of an inhibitor or competing ligand from its target.

Sequence of Sodium-dependent serotonin transporter (Homo sapiens) (P31645 whole entry, looked up): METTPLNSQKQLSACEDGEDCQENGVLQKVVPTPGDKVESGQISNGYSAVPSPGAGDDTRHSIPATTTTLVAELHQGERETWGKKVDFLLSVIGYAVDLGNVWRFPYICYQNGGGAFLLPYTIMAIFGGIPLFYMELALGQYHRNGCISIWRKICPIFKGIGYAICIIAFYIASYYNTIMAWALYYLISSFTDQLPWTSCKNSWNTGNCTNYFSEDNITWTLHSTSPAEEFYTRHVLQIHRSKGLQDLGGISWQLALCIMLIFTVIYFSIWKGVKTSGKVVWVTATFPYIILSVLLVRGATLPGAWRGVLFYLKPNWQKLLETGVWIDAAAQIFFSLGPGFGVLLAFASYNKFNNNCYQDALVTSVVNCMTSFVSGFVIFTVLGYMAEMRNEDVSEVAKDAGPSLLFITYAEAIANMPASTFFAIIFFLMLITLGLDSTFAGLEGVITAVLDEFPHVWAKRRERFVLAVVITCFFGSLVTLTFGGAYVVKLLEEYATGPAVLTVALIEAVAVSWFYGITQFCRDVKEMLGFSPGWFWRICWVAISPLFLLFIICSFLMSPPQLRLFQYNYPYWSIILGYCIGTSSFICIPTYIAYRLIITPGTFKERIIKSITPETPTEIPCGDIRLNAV

`c1ccc2c3c([nH]c2c1)C1c2[nH]c4ccccc4c2CCN1CC3`: the Activity in assay [1] was -45%; in assay [2] it was -52%; in assay [4], 5%; in [5], 2%; in [6], 1%; in assay [7], -18%. The Activity in [8] was -52%; in assay [9], -15%; in assay [10], -1%; in assay [11], 1%. The compound further registered a Ki in assay [3] of 76 nM.

Take `CN1CCc2ccccc2Cc2[nH]c3ccccc3c2CC1`: the Activity in assay [1] is -8%; in assay [4], -9%; in assay [5] it was -2%; in assay [6], 0%; in [7], -9%; in assay [8], -18%. Also, the figures for the Activity in assay [9] and in [11] were 0% and -14%, respectively. Further, in assay [3], the Ki is on record as 11 nM.

Regarding `c1ccc2c(c1)CCN1CCc3c([nH]c4ccccc34)C21` (configuration not stated), the Activity in assay [1] is -32%; in assay [2] it was -41%; in [4] it was -17%; in assay [5] it was -2%; in assay [6] it was -1%; in assay [7], -22%. The Activity in [8] was -33%; in assay [9], -6%; in [10] it was 3%; in assay [11], -29%. Moreover, in assay [3], the Ki turned out to be 79 nM.

On to `COc1cc2c(cc1OC)C1c3[nH]c4ccccc4c3CCN1CC2` (configuration not stated), for which the Activity is -8% in assay [1]; -32% in [2]; -26% in assay [4]; 9% in assay [5]; 0% in assay [6]; -11% in assay [7]. Further, the Activity in assay [8] is -14%; in [9] it was -9%; in [10], -1%; in assay [11], -17%. Besides, the Ki in assay [3] is given as 17 nM.

The values are drawn from ChEMBL document CHEMBL1133101, “7-Methyl-6,7,8,9,14,15-hexahydro-5H-benz[d]indolo[2,3-g]azecine: a new heterocyclic system and a new lead compound for dopamine receptor antagonists” (J Med Chem, 2000).
